In brackets after ≈: the same amount, converted by molar mass.
Tests used:
[1] = pKa value was determined; format: physicochemical
[2] = target: DNA gyrase (Escherichia coli, UniProt P0AES4+P0AES6); assay: Inhibitory activity against Escherichia coli DNA gyrase; format: protein-complex assay
[3] = tested on: Staphylococcus aureus; assay: Compound was evaluated for its minimum inhibitory concentration against Staphylococcus aureus; format: functional
Procedure, shortened: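 MIC by 2-fold broth microdilution, read after 24-h incubation; S. aureus strain 011HT3, no particular resistance phenotype.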

[4] = tested on: Staphylococcus aureus; assay: Compound was evaluated for its minimum inhibitory concentration against Staphylococcus aureus in presence of 10% serum; format: functional
Procedure, shortened: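 MIC against S. aureus strain 011HT3 (no particular resistance phenotype) in medium containing serum proteins; 2-fold broth microdilution, read after 24-h incubation.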

pKa [1] | IC50 [2] [nM] | MIC [3] [µg/mL] | MIC [4] [µg/mL] | Structure (SMILES)
8 | 281 | 2.5 (≈ 4.39 µM) | 2.5 | CO[C@@H]1[C@@H](OC(=O)c2ccc(C)[nH]2)[C@@H](O)[C@H](Oc2ccc3c(N4CC(C)NC(C)C4)cc(=O)oc3c2C)OC1(C)C (some centres not stated)
3.6 | – | < 0.04 | 2.5 | CO[C@@H]1[C@@H](OC(N)=O)[C@@H](O)[C@H](Oc2ccc3c(O)c(NC(=O)c4ccc(O)c(CC=C(C)C)c4)c(=O)oc3c2C)OC1(C)C [NOVOBIOCIN]
5.5 | 1780 | 0.3 (≈ 0.485 µM) | 10 | CO[C@@H]1[C@@H](OC(=O)c2ccc(C)[nH]2)[C@@H](O)[C@H](Oc2ccc3c(N4CCN(c5ccccn5)CC4)cc(=O)oc3c2C)OC1(C)C
7.4 | 847 | 1.2 (≈ 2.03 µM) | 20 | CO[C@@H]1[C@@H](OC(=O)c2ccc(C)[nH]2)[C@@H](O)[C@H](Oc2ccc3c(N4CCN(C)CC4)c(Cl)c(=O)oc3c2C)OC1(C)C
9 | 480 | 2.5 (≈ 4.28 µM) | 2.5 | CO[C@@H]1[C@@H](OC(=O)c2ccc(C)[nH]2)[C@@H](O)[C@H](Oc2ccc3c(N4CCC(N(C)C)CC4)cc(=O)oc3c2C)OC1(C)C
7.3 | 540 | 0.15 (≈ 0.27 µM) | 0.3 | CO[C@@H]1[C@@H](OC(=O)c2ccc(C)[nH]2)[C@@H](O)[C@H](Oc2ccc3c(N4CCN(C)CC4)cc(=O)oc3c2C)OC1(C)C

More lines, now with the values behind:

Structure (SMILES) | pKa [1] | IC50 [2] [nM] | MIC [3] [µg/mL] | MIC [4] [µg/mL]
CO[C@@H]1[C@@H](OC(=O)c2ccc(C)[nH]2)[C@@H](O)[C@H](Oc2ccc3c(N(C)CCN(C)C)cc(=O)oc3c2C)OC1(C)C | 8.2 | 628 | 5 (≈ 8.97 µM) | 5
CO[C@@H]1[C@@H](OC(=O)c2ccc(C)[nH]2)[C@@H](O)[C@H](Oc2ccc3c(N4CC[N+](C)(C)CC4)cc(=O)oc3c2C)OC1(C)C | – | 245 | > 40 | > 40
CO[C@@H]1[C@@H](OC(=O)c2ccc(C)[nH]2)[C@@H](O)[C@H](Oc2ccc3c(N4CCNC(C)C4)cc(=O)oc3c2C)OC1(C)C (some centres not stated) | 8.3 | 225 | 2.5 (≈ 4.5 µM) | 2.5
CCN1CCN(c2cc(=O)oc3c(C)c(O[C@@H]4OC(C)(C)[C@H](OC)[C@@H](OC(=O)c5ccc(C)[nH]5)[C@H]4O)ccc23)CC1 | 7.5 | 439 | 0.6 (≈ 1.05 µM) | 2.5
CO[C@@H]1[C@@H](OC(=O)c2ccc(C)[nH]2)[C@@H](O)[C@H](Oc2ccc3c(N4CCNCC4)cc(=O)oc3c2C)OC1(C)C | 8.3 | 231 | 5 (≈ 9.23 µM) | 5

Reference: ChEMBL document CHEMBL1134088, “Fine Tuning of physico-chemical parameters to optimise a new series of novobiocin analogues” (Bioorg Med Chem Lett, 2001)
